Experimental data gathered from unrelated publications.
Each line is one published result; the experiments were not run side by side.
Target: Tyrosine-protein kinase Fyn (FYN, Homo sapiens, UniProt P06241)

| Compound | test | conditions | remaining binding [%] |
| --- | --- | --- | --- |
| Cc1cnn2ncc(-c3ccnc(N(C)C)n3)c2c1 | binding | 1 µM | 98 |
| CCN1CCN(Cc2ccc(C(=O)Nc3ccc(C)c(Oc4ccc5c(c4)CC(=O)N5)c3)cc2C(F)(F)F)CC1 | binding, competition with immobilised ligand | 1 µM | 90 |
| O=C(c1ccc(Nc2ncc(Cl)c(-c3ccc(Cl)s3)n2)cc1)N1CCC(N2CCCC2)CC1 | binding, competition with immobilised ligand | 1 µM | 100 |
| NS(=O)(=O)c1cc(NC(=O)C2(c3ccccc3Cl)CC2)ccc1Oc1cccc(Cl)c1 | cell-free assay, competition with immobilised ligand | 1 µM | 100 |
| O=C(Nc1c[nH]nc1C(=O)NC1CCNCC1)c1cc(F)cc(F)c1 | binding, competition with immobilised ligand | 1 µM | 100 |
| C[C@H]1CCN(c2nccc(-c3cnn4ncccc34)n2)C1 | binding | 1 µM | 100 |
| CNC(=O)[C@@H]1CC[C@@H](n2c(-c3ccc4cnccc4c3)nc3ccc(C(=O)NCc4cccc(C(N)=O)c4)cc32)C1 | binding, competition with immobilised ligand | 1 µM | 100 |
| CN(C)c1nccc(-c2cnn3ncccc23)n1 | binding | 1 µM | 100 |
| Cn1cc(Cl)c2c(Oc3c(F)cc(Nc4cc(Cl)nc(N)n4)cc3F)ccnc21 | cell-free assay, competition with immobilised ligand | 0.1 µM | 80 |
| c1cnn2ncc(-c3ccnc(N4CCC45COC5)n3)c2c1 | binding | 1 µM | 79 |
| COc1cnc(Nc2cccc(S(N)(=O)=O)c2)nc1N1CCN(c2ccccc2)CC1 | binding, competition with immobilised ligand | 1 µM | 99 |
| O=C(NCCCN1CCOCC1)c1ccc(Nc2ncc(Cl)c(-c3ccc(Cl)s3)n2)cc1 | binding, competition with immobilised ligand | 1 µM | 100 |
| CCOCCn1cc(C(=O)Nc2ccc(-n3nc(-c4cccnc4)cc3C(F)(F)F)cn2)ccc1=O | cell-free assay, competition with immobilised ligand | 1 µM | 53 |
| C=CC(=O)N1CCC(C(=O)NCC(=O)N2CCN(c3nc(-c4cnc(N)nc4C(F)F)nc(N4CCOCC4)n3)CC2)CC1 | binding, competition with immobilised ligand | 1 µM | 100 |
| C[C@H](c1ccc(F)cc1)N(Cc1cccc(C(=O)O)c1)C(=O)c1cnc2ccccc2c1 | cell-free assay, competition with immobilised ligand | 1 µM | 63 |
| N[C@@H]1CCN(c2nccc(-c3cnn4ncccc34)n2)C1 | binding | 1 µM | 100 |
| CS(=O)(=O)N1CCCC(NC(=O)[C@H](CCC2CCCCC2)NC(=O)c2ccc(CNC(=O)c3cnc4ccccn34)cc2)C1 (some centres unmarked) | cell-free assay, competition with immobilised ligand | 0.1 µM | 80 |
| Nc1ncc2c(n1)-c1c([nH]c3ccc(C#CC4CC4)cc13)CCCC2 | binding, competition with immobilised ligand | 1 µM | 100 |
| O=C(O)[C@@H]1[C@@H](Cn2nnc3ccccc3c2=O)CC[C@H]1C(=O)c1ccc(OCCC2CCOCC2)cc1 | cell-free assay, competition with immobilised ligand | 1 µM | 76 |
| O=C(NCCCN1CCOCC1)c1ccc(Nc2nccc(-c3cc4ccccc4s3)n2)cc1 | binding, competition with immobilised ligand | 1 µM | 94 |
